High-throughput results (PubChem)
WT yeast gro inh – growth inhibition of WT strain, primary screen, mitochondrial fusion inhibitor project, WT and mutant strains, chemical genetic. mitochondrial fusion phenotypic screen. inhibition, % at 10 µM. hit rate 2.1% among 190,000; in the data active = inhibition above about 58%; tested in S. cerevisiae
Lmaj promast – Leishmania major promastigote growth inhibition, primary screen; Leishmania major promastigotes, resazurin fluorescence viability; inhibition, % at 10 µM; hit rate 9% among 200,000; in the data active = inhibition above about 50%;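 note: promastigotes grown with compound for 44 hours at 28 °C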
RAM inhibit – inhibitors of the yeast RAM network, primary screen, dse1pr::URA3 reporter, 5-FOA selection; S. cerevisiae dse1pr::URA3 reporter, 5-FOA growth OD615, 2 d; analog-sensitive cbk1-as2 kinase mutant strain; inhibition, % at 50 µM; hit rate 1.8% among 190,000; AID 868, 2007;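 active = inhibition above a set limit, 3 SD over mean compound inhibition, cut at about 8.4% in these data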;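 note: inhibition rescues growth on 5-FOA so higher OD means more RAM inhibition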
ABCB1 inh – ABCB1 efflux pump inhibitors, primary screen, cell-based, multiplex, flow cytometry, ABCG2 counter-screen | hit rate 0.067% among 190,000 | AID 1326, 2008 | ATP-dependent translocase ABCB1 (Homo sapiens), P08183 | inhibition, % at 6.6 µM | CCRF-Adr cells, JC-1 efflux; in the data active = inhibition above about 40%;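 note: higher value means more JC-1 retained so stronger ABCB1 efflux block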
ABCG2 inh – ABCG2 efflux pump inhibitors, primary screen, multiplex with ABCB1, IgMXP3 cells, flow cytometry; Broad substrate specificity ATP-binding cassette transporter ABCG2 (Homo sapiens), Q9UNQ0; JC-1 efflux; inhibition, % at 6.6 µM; hit rate 0.1% among 190,000; AID 1325, 2008;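 active = inhibition above 80%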
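Read-out basis: Efflux inhibition in percent versus controls | Test system: ABCG2 IgMXP3 and barcoded ABCB1 CCRF-Adr cell mix | Quantity: 3 million cells/mL in well | Schedule: 10 min at 25 °C | Control set: Nicardipine as high control, DMSO as low control | Reagent: JC-1 as fluorescent efflux pump substrate | Signal: Flow cytometry of retained JC-1 fluorescence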
Hits are given with their value; – = inactive; · = no result given. Hits are enriched below; roughly 12% of the tested compounds scored in any of these assays.

SMILES	WT yeast gro inh	Lmaj promast	RAM inhibit	ABCB1 inh	ABCG2 inh
CCOC(=O)N1CCC(N2Cc3cccc(C(=O)N4CCN(c5cccc(C)c5C)CC4)c3C2=O)CC1	–	62	–	–	–
CCSc1nnc(-c2ccc(Cl)cc2)c2ccccc12	–	–	–	–	–
CCOC(=O)N1CCN(C(=O)/C(=C/c2cccs2)NC(=O)c2cccs2)CC1	–	–	–	–	–
Cc1nc([N+](=O)[O-])c(Br)n1CC(=O)c1cccc([N+](=O)[O-])c1	–	86.2	–	–	–
COc1ccccc1CN1CCNC(=O)C1CC(=O)NCCc1cnccn1 (configuration not stated)	–	–	–	–	–
COc1ccc(C(=O)Nc2ccc(NC(=O)c3cccs3)cc2)cc1[N+](=O)[O-]	–	–	–	–	–
O=C(CCC1CCCN(C(=O)c2ccoc2)C1)NCc1ccccc1F (configuration not stated)	–	–	–	–	–
COc1ccc(CCNC(=O)COC(=O)/C=C/c2ccc(OCC#N)c(OC)c2)cc1	–	–	–	–	–
CCCCC(=Nc1ccccc1OC)C1=C(O)CC(c2ccccc2)CC1=O (configuration not stated)	–	–	–	–	–
O=c1[nH]c(=O)n(Cc2ccco2)c2c1C(C(F)(F)F)(C(F)(F)F)N=C(Cc1ccccc1)N2	62	–	–	–	–
CCn1c(Cn2nnc(-c3ccccc3)n2)nnc1SCC(=O)N1CCOCC1	–	–	–	–	–
CC(=O)c1ccc(N2CCN(C(=O)Nc3ccc(C(C)C)cc3)CC2)cc1	–	65	–	–	–
O=C(c1ccc(CNS(=O)(=O)c2ccc(Br)cc2)cc1)N1CCCC1	–	–	–	–	–
O=C(CNC(=O)c1cccc(Br)c1)N/N=C/c1cn[nH]c1-c1ccccc1	–	67	–	·	–
Cc1ccc2sc(N(CCCN(C)C)C(=O)CN3C(=O)c4ccccc4C3=O)nc2c1C	94.2	–	–	–	–
COc1cc(CNCCCN2CCOCC2)cc(Br)c1OCc1ccc(Cl)cc1	–	100	–	–	–
O=C(O)CC(NC(=O)Cc1ccccc1)c1cc([N+](=O)[O-])ccc1Cl (configuration not stated)	–	–	–	–	–
Cc1ccccc1-c1c(C)oc2cc(O)ccc2c1=O	–	–	–	–	–
COc1ccc(-c2n[nH]c(C)c2-c2cnn(-c3ccccc3)c2)c(O)c1C	–	67	–	–	–
COC(=O)C1=C(C)N(C)C(C)=C(C(=O)OC)C1c1ccccc1C	–	–	–	–	–
c1ccc(CC2CCN(Cc3ccccn3)CC2)cc1	–	–	–	–	–
Cc1ccc(-c2nn(-c3ccccc3)cc2CNCc2ccccc2)cc1	–	62	–	–	–
CCCCCCCCCCOC(=O)C[N+](C)(C)C/C=C(/C)Cl	–	100.2	–	–	–
CCC(C)NC(=O)c1ccccc1NS(=O)(=O)c1ccc(OC)c(OC)c1 (configuration not stated)	–	–	–	–	–
CC(C)(C)c1ccc(OC(=O)c2ccc3nsnc3c2)cc1	73.1	–	–	–	–
SMILES	WT yeast gro inh	Lmaj promast	RAM inhibit	ABCB1 inh	ABCG2 inh
O=[N+]([O-])c1cccc(/C=N/n2cnnc2)c1O	–	68.0	–	–	–
Fc1ccccc1NC(=S)NN(Cc1ccccc1)c1ccccc1	–	–	–	–	–
Cc1ccc(CSCc2nc3ccccc3[nH]2)cc1	67	–	–	–	–
CC(c1nnc(SCC(=O)N2CC(=O)Nc3ccccc32)n1Cc1ccccc1)N(C)C (configuration not stated)	–	–	–	–	–
COc1ccc(N(CC(=O)Nc2ccccc2F)S(=O)(=O)c2ccc(C)c([N+](=O)[O-])c2)cc1	–	–	–	–	–
CC(C)=C1C2CCC1C(C(=O)Nc1sc(C)c(-c3ccc(C(C)C)cc3)c1C(N)=O)C2C(=O)O (configuration not stated)	61.5	–	–	–	–
CSCCC(NC(N)=O)C(=O)Nc1ccc2ccccc2c1 (configuration not stated)	–	–	–	–	–
COc1ccc(OC2C(=O)N(c3cc(C)ccc3C)C2c2ccc(OC)c(OC)c2)cc1 (configuration not stated)	–	–	–	–	–
Oc1ccc(CNCC2COc3ccccc3O2)cc1 (configuration not stated)	–	88.1	–	–	–
Cc1ccc(C(C(=O)NC2CCCCC2)N(Cc2cccnc2)C(=O)C2COc3ccccc3O2)o1 (configuration not stated)	–	64	–	–	–
Cn1c(=O)n(C)c2cc(/C=N/NC(N)=S)ccc21	–	–	–	–	–
Cc1ccc(C)n1-c1ccc(NC(=O)c2ccccc2)cc1	–	58	–	–	–
O=C(CNc1c(Br)cc(Br)cc1Br)NN=C1CCCCC1	–	–	–	–	–
COc1ccc(CCn2c(C(C)C)nc3c(c(=O)c4ccccc4n3C)c2=O)cc1	–	–	8.9	–	–
Cc1cc(N2CCOCC2)nc(SCc2ccc(Cl)cc2Cl)n1	–	–	–	–	–
O=C(Oc1cccc2cccnc12)c1cccc([N+](=O)[O-])c1	–	–	–	–	–
Cc1ccc(S(=O)(=O)CC#CCOC(=O)c2ccc([N+](=O)[O-])cc2)cc1	–	100.5	–	–	–
